A short description of data set [1]: Plasma protein binding in baboon after 10 mins. Format: ADME, cell-free. As to conditions: papio anubis; call rule not given here.
Data set [2] can be described thus: Octanol-phosphate buffer partition coefficient, log D of the compound at pH 7.4. The format is physicochemical. As to conditions: octanol/water. A digest of the protocol: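 Partitioning between octanol and pH 7.4 phosphate buffer, with the carbon-11 radiolabel used to report drug concentration in each phase.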
In data set [3] the test system is Mycobacterium tuberculosis. Kind of data set: Binding affinity to Mycobacterium tuberculosis InhA:NAD+ complex expressed in Escherichia coli BL21(DE3)pLysS assessed as residence time.
Data set [4] has as its system Spleen. Nature of the data set: Drug uptake in mouse spleen measured at 20 mins. The format is ADME, tissue-based. As to conditions: in vivo. A digest of the protocol: (§1)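 Healthy mice were injected with [11C]-labelled tracer. Tissue radioactivity was measured at 20, 40 and 60 min post-injection and expressed as % injected dose/gram. Values are mean ± SD of three animals.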

Data set [5] deals with Lung. Nature of the data set: Drug uptake in mouse lung measured at 20 mins. As to conditions: in vivo. Format: ADME, tissue-based. In outline:
as §1

Data set [6] has as its system Lung. Kind of data set: Drug uptake in mouse lung measured at 40 mins. The format is ADME, tissue-based. The settings on record: in vivo. In outline: as §1
A short description of data set [7]: Drug uptake in iv dosed baboon gallbladder measured over 90 to 120 mins by PET image analysis. Format: ADME, organism-based, Gall bladder. As to conditions: papio anubis, in vivo.
Data set [8] concerns Spleen. Nature of the data set: Drug uptake in mouse spleen measured at 60 mins. Format: ADME, tissue-based. As to conditions: in vivo, 1 h. In outline: as §1
Data set [9] has as its system Liver. Kind of data set: Drug uptake in mouse liver measured at 40 mins. The format is ADME, tissue-based. As to conditions: in vivo. A digest of the protocol:
as §1

Data set [10] has as its system Kidney. Kind of data set: Drug uptake in mouse kidney measured at 60 mins. As to conditions: in vivo, 1 h. The format is ADME, tissue-based. A digest of the protocol: as §1
Data set [11] is described as follows: Drug uptake in iv dosed baboon spleen measured over 90 mins by PET image analysis. Format: ADME, organism-based. The settings on record: papio anubis, in vivo, 1.5 h. In outline: (§2)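 Dynamic PET scan of baboons over 90 min after i.v. [11C]-labelled radiotracer. Peripheral organ time-activity curves were derived from regions of interest drawn manually on the images.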

Data set [12] can be described thus: Drug uptake in iv dosed baboon liver measured over 90 mins by PET image analysis. As to conditions: papio anubis, in vivo, 1.5 h. Format: ADME, organism-based. In outline: as §2
The test system of data set [13] is Liver. Nature of the data set: Drug uptake in mouse liver measured at 60 mins. As to conditions: in vivo, 1 h. Format: ADME, tissue-based. In outline: as §1
Data set [14] can be described thus: Drug uptake in iv dosed baboon lung measured over 90 mins by PET image analysis. The format is ADME, organism-based. The settings on record: papio anubis, in vivo, 1.5 h. In outline:
as §2

Data set [15] can be described thus: Drug uptake in iv dosed baboon blood measured over 90 mins by PET image analysis. Format: ADME, organism-based. As to conditions: papio anubis, in vivo, 1.5 h. In outline: as §2
Data set [16] has as its system Kidney. Kind of data set: Drug uptake in mouse kidney measured at 40 mins. The format is ADME, tissue-based. As to conditions: in vivo. In outline:
as §1

A short description of data set [17]: Drug uptake in iv dosed baboon kidney measured over 90 mins by PET image analysis. The format is ADME, organism-based. As to conditions: papio anubis, in vivo, 1.5 h. A digest of the protocol: as §2
The test system of data set [18] is Spleen. Kind of data set: Drug uptake in mouse spleen measured at 40 mins. As to conditions: in vivo. The format is ADME, tissue-based. A digest of the protocol: as §1
Data set [19] has as its system Lung. Kind of data set: Drug uptake in mouse lung pretreated with unlabelled compound for 1 hr followed by radiolabeled compound treatment measured after 20 mins by PET image analysis. Format: ADME, tissue-based. As to conditions: in vivo. A digest of the protocol:
(§3)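 Mice received a 200 mg/kg predose of unlabelled compound 1 h before [11C]-tracer injection. Tissue radioactivity was read 20 min after the tracer and given as % injected dose/gram, mean ± SD of three animals.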

The test system of data set [20] is Blood. Nature of the data set: Drug uptake in mouse blood measured at 60 mins. The format is ADME, tissue-based. As to conditions: 1 h. In outline:
as §1

The test system of data set [21] is Blood. Kind of data set: Drug uptake in mouse blood measured at 20 mins. The format is ADME, tissue-based. In outline:
as §1

In data set [22] the test system is Brain. Nature of the data set: Drug uptake in iv dosed baboon brain measured over 15 to 90 mins by PET image analysis. The format is ADME, organism-based. As to conditions: papio anubis, in vivo. A digest of the protocol:
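Baboon PET after i.v. radiolabelled drug, with images acquired for 90 min. Dose-corrected coronal images were summed over 15–90 min. Time-activity curves came from manually drawn regions of interest.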

Data set [23] relates to Blood. Nature of the data set: Drug uptake in mouse blood measured at 40 mins. Format: ADME, tissue-based. A digest of the protocol:
as §1

Data set [24] concerns Spleen. Kind of data set: Drug uptake in mouse spleen pretreated with unlabelled compound for 1 hr followed by radiolabeled compound treatment measured after 20 mins by PET image analysis. The format is ADME, tissue-based. As to conditions: in vivo. A digest of the protocol: as §3
Data set [25] is described as follows: Drug uptake in iv dosed baboon heart measured over 90 mins by PET image analysis. The format is ADME, organism-based. As to conditions: papio anubis, in vivo, 1.5 h. In outline:
as §2

Data set [26] concerns Lung. Kind of data set: Drug uptake in mouse lung measured at 60 mins. As to conditions: in vivo, 1 h. Format: ADME, tissue-based. A digest of the protocol:
as §1

In data set [27] the test system is Kidney. Nature of the data set: Drug uptake in mouse kidney measured at 20 mins. The settings on record: in vivo. The format is ADME, tissue-based. A digest of the protocol: as §1
The subject of data set [28] is Mycobacterium tuberculosis. Nature of the data set: Binding affinity to Mycobacterium tuberculosis InhA assessed as residence time.

`CCCCCCc1ccc(Oc2ccccc2C)c(O)c1` came in with a PPB in [1] of 99.76%. In addition, the logD (in general, lipophilicity at a set pH, counting ionised and neutral species) in [2] is on record as 3.65. The TIME in data set [3] stood at 0.4 h.

With `CCCCCCc1ccc(Oc2ccccc2[11CH3])c(O)c1`, the Drug uptake in data set [4] is listed as 1.82 %ID/cc; in [5], 1.36 %ID/cc; in data set [6], 1.26 %ID/cc; in [7] it was “Active”; in [8], 0.21 %ID/cc; in data set [9], 15.7 %ID/cc. In addition, the Drug uptake was 0.31 %ID/cc in [10]; “Active” in data set [11]; “Active” in data set [12]; 14.09 %ID/cc in data set [13]; “Not Active” in data set [14]; “Not Active” in data set [15]. In addition, the Drug uptake is 1.45 %ID/cc in data set [16]; “Active” in data set [17]; 0.93 %ID/cc in data set [18]; “Active” in data set [19]; 0.55 %ID/cc in data set [20]; 1.7 %ID/cc in data set [21]. Further, the Drug uptake entry in data set [22] is given as “Active”; in data set [23] it was 1.46 %ID/cc; in data set [24], “Active”; in data set [25] it was “Not Active”; in data set [26] it was 1.35 %ID/cc; in data set [27] it was 2.21 %ID/cc.

As for `CCCCCCc1ccc(Oc2ccccc2[11C]#N)c(O)c1`, the Drug uptake result in [22] is given as “Active”.

In the case of `NC(=O)C1=CN([C@@H]2O[C@H](COP(=O)(O)OP(=O)(O)OC[C@H]3O[C@@H](n4cnc5c(N)ncnc54)[C@H](O)[C@@H]3O)[C@@H](O)[C@H]2O)C=C[C@@H]1C(=O)c1ccncc1`, the TIME in data set [28] worked out at 1 h.

The values are drawn from ChEMBL document CHEMBL3632514, “Radiolabelling and positron emission tomography of PT70, a time-dependent inhibitor of InhA, the Mycobacterium tuberculosis enoyl-ACP reductase” (Bioorg Med Chem Lett, 2015).
